In ChEMBL document CHEMBL4725360, “Optimization of Acetazolamide-Based Scaffold as Potent Inhibitors of Vancomycin-Resistant Enterococcus” (J Med Chem, 2020):
Converted amounts (≈) assume the structure as drawn. The source made the active and inactive calls. The calls are words filed in the database; no cut-off is given here.

Assays:
Enterococcus faecium [1] = test: Antibacterial activity against Enterococcus faecium HM965 incubated for 18 to 20 hrs under aerobic condition by CLSI protocol based broth microdilution assay; assay type: functional; details: time hrs 18-20
Outline: (§1)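 Broth microdilution per CLSI. Strains grown aerobically overnight on trypticase soy agar at 37 °C. Inoculum set to 0.5 McFarland, diluted in trypticase soy broth to about 5 × 10⁵ CFU/mL. Agents serially diluted, plates incubated aerobically at 37 °C for 18–20 h. MIC is the lowest concentration with no visible growth. Compound stocks 10 mg/mL in DMSO.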

Enterococcus faecium [2] = test: Antibacterial activity against Enterococcus faecium NR-31903 incubated for 18 to 20 hrs under aerobic condition by CLSI protocol based broth microdilution assay; assay type: functional; details: time hrs 18-20; outline: as §1
[3] = Cytotoxicity against human Caco2 cells incubated for 2 hrs by MTS assay; assay type: cell-based; details: Caco-2 cells
Outline: (§2)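 Caco-2 cells maintained in DMEM with 10% FBS, non-essential amino acids and penicillin-streptomycin at 37 °C, 5% CO₂. Compound exposure for 2 h in serum-free medium at several concentrations; DMSO-matched controls. Viability expressed relative to DMSO controls (mean ± SD), and CC₅₀ derived.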

[4] = Metabolic stability in human liver microsomes assessed as compound remaining measured after 60 mins; assay type: ADME, Microsome; details: 1 h
Outline: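 Human liver microsomes at 0.1 mg/mL, 37 °C. Percent parent remaining at 60 min, mean of 2 replicates.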

Enterococcus faecium [5] = test: Inhibition of carbonic anhydrase in Enterococcus faecium ATCC 700221 assessed as antibacterial activity incubated for 18 to 20 hrs in presence of 5% CO2 by CLSI protocol based broth microdilution assay; details: time hrs 18-20
Outline: (§3)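 CLSI broth microdilution: inoculum about 5 × 10⁵ CFU/mL in trypticase soy broth with serial dilutions of agents. Paired plates incubated at 37 °C for 18–20 h, one set in ambient air ("normal"), the other under 5% CO₂. MIC is the lowest concentration completely inhibiting visible growth.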

Enterococcus faecium [6] = test: Antibacterial activity against Enterococcus faecium NR-32052 incubated for 18 to 20 hrs under aerobic condition by CLSI protocol based broth microdilution assay; assay type: functional; details: time hrs 18-20; outline: as §1
Enterococcus faecium [7] = test: Antibacterial activity against Enterococcus faecium NR-32065 incubated for 18 to 20 hrs under aerobic condition by CLSI protocol based broth microdilution assay; assay type: functional; details: time hrs 18-20; outline: as §1
Enterococcus faecalis [8] = test: Antibacterial activity against Enterococcus faecalis HM-335 incubated for 18 to 20 hrs under aerobic condition by CLSI protocol based broth microdilution assay; assay type: functional; details: time hrs 18-20; outline: as §1
Enterococcus faecium [9] = test: Bacteriostatic activity against Enterococcus faecium ATCC 700221 assessed as reduction in bacterial burden at 5 times MIC preincubated for 24 hrs followed by replating on soya agar plates and measured after 16 hrs by time-kill assay; assay type: functional, organism-based
Outline: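 E. faecium ATCC 700221 overnight culture diluted in trypticase soy broth to 3.5 × 10⁶ CFU/mL. […] Samples taken at 2, 4, 6, 8, 12 and 24 h, diluted in PBS and plated on trypticase soy agar. Colonies counted after 16 h at 37 °C. Detection limit 100 CFU/mL. Two-way ANOVA with Dunnett's test.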

[10] = Apparent permeability across basolateral to apical side in human Caco2 cells; assay type: ADME, cell-based; details: caco-2
Outline: (§4)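 Bi-directional Caco-2 monolayer permeability, run at Eurofins: donor at pH 6.5, receiver at pH 7.4, both A→B and B→A. Papp derived from receiver concentration at the end point, incubation time, monolayer area and mid-point donor concentration. Concentrations taken as peak areas.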

Enterococcus faecium [11] = test: Inhibition of carbonic anhydrase in Enterococcus faecium ATCC 700221 assessed as antibacterial activity incubated for 18 to 20 hrs in presence of ambient air by CLSI protocol based broth microdilution assay; details: time hrs 18-20; outline: as §3
Enterococcus faecalis [12] = test: Antibacterial activity against Enterococcus faecalis HM-334 incubated for 18 to 20 hrs under aerobic condition by CLSI protocol based broth microdilution assay; assay type: functional; details: time hrs 18-20; outline: as §1
Enterococcus faecium [13] = test: Antibacterial activity against Enterococcus faecium NR-31972 incubated for 18 to 20 hrs under aerobic condition by CLSI protocol based broth microdilution assay; assay type: functional; details: time hrs 18-20; outline: as §1
Caco-2 = test: Cytotoxicity against human Caco2 cells at 128 ug/ml incubated for 2 hrs by MTS assay; assay type: cell-based; details: caco-2, 2 h, dose 128 µg/ml; outline: as §2
[14] = Half life in human liver microsomes after 60 mins; assay type: ADME, Microsome; details: 1 h
Enterococcus faecium [15] = test: Antibacterial activity against Enterococcus faecium NR-31916 incubated for 18 to 20 hrs under aerobic condition by CLSI protocol based broth microdilution assay; assay type: functional; details: time hrs 18-20; outline: as §1
[16] = Aqueous solubility of compound in pH 7.4 PBS measured at 24 hrs by HPLC analysis; assay type: physicochemical; details: buffer, pH 7.4, 24 h
Outline: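 HPLC principal-peak area of the buffer sample compared with a 200 μM calibration standard in methanol/water 60/40.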

Enterococcus faecium [17] = test: Antibacterial activity against Enterococcus faecium NR-31914 incubated for 18 to 20 hrs under aerobic condition by CLSI protocol based broth microdilution assay; assay type: functional; details: time hrs 18-20; outline: as §1
Enterococcus faecium [18] = test: Antibacterial activity against Enterococcus faecium NR-28978 incubated for 18 to 20 hrs under aerobic condition by CLSI protocol based broth microdilution assay; assay type: functional; details: time hrs 18-20; outline: as §1
Enterococcus faecium [19] = test: Antibacterial activity against Enterococcus faecium HM968 incubated for 18 to 20 hrs under aerobic condition by CLSI protocol based broth microdilution assay; assay type: functional; details: time hrs 18-20; outline: as §1
[20] = Apparent permeability across apical to basolateral side in human Caco2 cells; assay type: ADME, cell-based; details: caco-2; outline: as §4
Enterococcus faecium [21] = test: Antibacterial activity against Enterococcus faecium NR-31971 incubated for 18 to 20 hrs under aerobic condition by CLSI protocol based broth microdilution assay; assay type: functional; details: time hrs 18-20; outline: as §1
Enterococcus faecium [22] = test: Inhibition of carbonic anhydrase in Enterococcus faecium NR-31972 assessed as antibacterial activity incubated for 18 to 20 hrs in presence of ambient air by CLSI protocol based broth microdilution assay; details: time hrs 18-20; outline: as §3
Enterococcus faecium [23] = test: Antibacterial activity against Enterococcus faecium ATCC 700221 by CLSI protocol based assay; assay type: functional; outline: as §1
Enterococcus faecium [24] = test: Inhibition of carbonic anhydrase in Enterococcus faecium NR-31971 assessed as antibacterial activity incubated for 18 to 20 hrs in presence of ambient air by CLSI protocol based broth microdilution assay; details: time hrs 18-20; outline: as §3
Enterococcus faecium [25] = test: Inhibition of carbonic anhydrase in Enterococcus faecium NR-31972 assessed as antibacterial activity incubated for 18 to 20 hrs in presence of 5% CO2 by CLSI protocol based broth microdilution assay; details: time hrs 18-20; outline: as §3
Enterococcus faecium [26] = test: Inhibition of carbonic anhydrase in Enterococcus faecium HM-965 assessed as antibacterial activity incubated for 18 to 20 hrs in presence of 5% CO2 by CLSI protocol based broth microdilution assay; details: time hrs 18-20; outline: as §3
Enterococcus faecalis [27] = test: Inhibition of carbonic anhydrase in Enterococcus faecalis HM-334 assessed as antibacterial activity incubated for 18 to 20 hrs in presence of 5% CO2 by CLSI protocol based broth microdilution assay; details: time hrs 18-20; outline: as §3
Enterococcus faecium [28] = test: Inhibition of carbonic anhydrase in Enterococcus faecium HM-965 assessed as antibacterial activity incubated for 18 to 20 hrs in presence of ambient air by CLSI protocol based broth microdilution assay; details: time hrs 18-20; outline: as §3
Enterococcus faecalis [29] = test: Inhibition of carbonic anhydrase in Enterococcus faecalis HM-334 assessed as antibacterial activity incubated for 18 to 20 hrs in presence of ambient air by CLSI protocol based broth microdilution assay; details: time hrs 18-20; outline: as §3
Enterococcus faecium [30] = test: Inhibition of carbonic anhydrase in Enterococcus faecium NR-31971 assessed as antibacterial activity incubated for 18 to 20 hrs in presence of 5% CO2 by CLSI protocol based broth microdilution assay; details: time hrs 18-20; outline: as §3
[31] = Tmax in ICR mouse at 10 mg/kg, po administered via gavage and measured after 10 to 1440 mins by LC/MS/MS analysis; assay type: ADME, organism-based; details: in vivo, time 10-1440 min
Outline: (§5)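 Male ICR mice, 10 mg/kg single oral gavage; n = 3 mice per time point, 8 time points from 10 to 1440 min. Plasma taken by cardiac puncture and mixed with buffer containing oxybutynin internal standard. Samples diluted with acetonitrile, then LC/MS/MS on C18 with acetonitrile/water–formic acid mobile phases in MRM mode. Concentration read off a standard curve.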

Enterococcus faecalis [32] = test: Antibacterial activity against Enterococcus faecalis NR-31970 incubated for 18 to 20 hrs under aerobic condition by CLSI protocol based broth microdilution assay; assay type: functional, organism-based; details: time hrs 18-20; outline: as §1
[33] = Cmax in ICR mouse at 10 mg/kg, po administered via gavage and measured after 30 mins by LC/MS/MS analysis; assay type: ADME, organism-based; parameters: route oral, dose 10 mg/kg, time 10-1440; details: in vivo, 0.5 h; outline: as §5
[34] = Plasma concentration in ICR mouse at 10 mg/kg, po administered via gavage and measured after 10 to 1440 mins by LC/MS/MS analysis; assay type: ADME, organism-based; details: in vivo, time 10-1440 min; outline: as §5
[35] = AUC(0 to infinity) in ICR mouse at 10 mg/kg, po administered via gavage and measured after 10 to 1440 mins by LC/MS/MS analysis; assay type: ADME, organism-based; parameters: route oral, dose 10 mg/kg, time 10-1440; details: in vivo; outline: as §5
[36] = Drug excretion in ICR mouse at 10 mg/kg, po administered via gavage and measured after 1440 mins by LC/MS/MS analysis; assay type: ADME, organism-based; details: in vivo, read-out: Drug excretion
Enterococcus faecalis [37] = test: Antibacterial activity against Enterococcus faecalis NR-31975 incubated for 18 to 20 hrs under aerobic condition by CLSI protocol based broth microdilution assay; assay type: functional, organism-based; details: time hrs 18-20; outline: as §1
[38] = MRT in ICR mouse at 10 mg/kg, po administered via gavage and measured after 10 to 1440 mins by LC/MS/MS analysis; assay type: ADME, organism-based; details: in vivo, time 10-1440 min; outline: as §5
[39] = Dose normalized AUC in ICR mouse at 10 mg/kg, po administered via gavage and measured after 10 to 1440 mins by LC/MS/MS analysis; assay type: ADME, organism-based; details: in vivo, time 10-1440 min; outline: as §5

Compound	MIC (Enterococcus faecium [1]) [µg/mL]	MIC (Enterococcus faecium [2]) [µg/mL]	CC50 at 2 h [3] [µg/mL]	Stabilty [4] [%]	inhibition (Enterococcus faecium [5])	MIC (Enterococcus faecium [6]) [µg/mL]	MIC (Enterococcus faecium [7]) [µg/mL]	MIC (Enterococcus faecalis [8]) [µg/mL]	Activity (Enterococcus faecium [9])	Papp [10]	inhibition (Enterococcus faecium [11])	MIC (Enterococcus faecalis [12]) [µg/mL]	MIC (Enterococcus faecium [13]) [µg/mL]	Activity (Caco-2)	t1/2 [14] [h]	MIC (Enterococcus faecium [15]) [µg/mL]	solubility [16] [µM]	MIC (Enterococcus faecium [17]) [µg/mL]	MIC (Enterococcus faecium [18]) [µg/mL]	MIC (Enterococcus faecium [19]) [µg/mL]	also measured
NS(=O)(=O)c1nnc(NC(=O)CN2CCOCC2)s1	1 (≈ 3.25 µM)	2 (≈ 6.51 µM)	> 128	86	inactive	1 (≈ 3.25 µM)	2 (≈ 6.51 µM)	0.5 (≈ 1.63 µM)	Active	< 0.17 10^-6 cm/s	Active	4 (≈ 13 µM)	4 (≈ 13 µM)	Non-Toxic	4.95	1 (≈ 3.25 µM)	126.6 (≈ 38.9 µg/mL)	2 (≈ 6.51 µM)	2 (≈ 6.51 µM)	1 (≈ 3.25 µM)	Papp [20]: < 0.17 10^-6 cm/s; MIC (Enterococcus faecium [21]): 2 µg/mL (≈ 6.51 µM)
CC(=O)Nc1nnc(S(N)(=O)=O)s1 [ACETAZOLAMIDE]	–	–	–	–	–	–	–	–	Active	–	–	–	–	–	–	–	–	–	–	–	MIC (Enterococcus faecium [22]): 2 µg/mL; MIC (Enterococcus faecium [23]): 0.5 µg/mL (≈ 2.25 µM); MIC (Enterococcus faecium [24]): 2 µg/mL; MIC (Enterococcus faecium [5]): > 64 µg/mL; MIC (Enterococcus faecium [25]): > 64 µg/mL; MIC (Enterococcus faecium [26]): > 64 µg/mL; Papp B→A [10]: 0.77 ×10⁻⁶ cm/s; MIC (Enterococcus faecium [11]): 1 µg/mL; MIC (Enterococcus faecalis [27]): > 64 µg/mL; MIC (Enterococcus faecium [28]): 2 µg/mL; MIC (Enterococcus faecalis [29]): 2 µg/mL; MIC (Enterococcus faecium [30]): > 64 µg/mL; Papp A→B [20]: 0.19 ×10⁻⁶ cm/s
NS(=O)(=O)c1nnc(NC(=O)CCC2CCCCC2)s1	0.007 (≈ 0.022 µM)	0.015 (≈ 0.0471 µM)	> 128	62	inactive	0.015 (≈ 0.0471 µM)	0.015 (≈ 0.0471 µM)	0.03 (≈ 0.0942 µM)	Active	14.1 10^-6 cm/s	Active	0.007 (≈ 0.022 µM)	0.015 (≈ 0.0471 µM)	Non-Toxic	1.23	0.03 (≈ 0.0942 µM)	32.8 (≈ 10.4 µg/mL)	0.03 (≈ 0.0942 µM)	0.06 (≈ 0.188 µM)	0.03 (≈ 0.0942 µM)	Tmax [31]: 0.5 h; Activity (Enterococcus faecalis [32]): Active; Cmax [33]: 456 ng/mL; Cp [34]: 184 ng/mL; AUC(0-inf) [35]: 562 ng·h/mL; dose excreted at 24 h [36]: 100%; Activity (Enterococcus faecalis [37]): Active; MRT [38]: 1.35 h; AUC/dose [39]: 56 kg·ng·h/mL/mg; Papp [20]: 6.5 10^-6 cm/s; MIC (Enterococcus faecium [21]): 0.007 µg/mL (≈ 0.022 µM)
